Structures are written as SMILES. Calls of active or inactive are those of the source. The calls are words filed in the database; no cut-off is given here.

Usually IC50 stands for the point on the concentration scale where inhibition reaches its midpoint.

Series [1] is filed under the species Homo sapiens. As to the kind of experiment: Selectivity index, ratio of IC50 for wild type EGFR expressing human A431 cells to IC50 for EGFR T790M/L858R double mutant expressing human NCI-H1975 cells.
The subject of series [2] is A-431. As to the kind of experiment: Antiproliferative activity against wild type EGFR expressing human A431 cells after 72 hrs by SRB assay. The class given is cell-based. The conditions noted are these: A-431, 72 h. An outline of the steps:
(§1)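 SRB assay: cells seeded at 5×10^3 per well for 24 h, then exposed to serial dilutions for 72 h. DMSO stocks were 10.0 mg/ml. Cells were fixed with 10% TCA at 4 °C for 1 h and stained 15 min with 4 mg/mL SRB in 1% acetic acid. Absorbance was read at 515 nm. Inhibition was taken as [1-(A515 treated/A515 control)]×100%. IC50 was obtained by the logit method, averaging at least three independent experiments.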
For orientation: Sulforhodamine B stains cellular protein and so reports cell mass.

For series [3], the target named is T1, Epidermal growth factor receptor (Homo sapiens, UniProt P00533). As to the kind of experiment: Inhibition of recombinant human GST-tagged wild type EGFR expressed in baculovirus expression system using poly (Glu, Tyr) 4:1 as substrate after 1 hr by ELISA. In general terms: ELISA stands for enzyme-linked immunosorbent assay.
T1 sequence (P00533 whole entry): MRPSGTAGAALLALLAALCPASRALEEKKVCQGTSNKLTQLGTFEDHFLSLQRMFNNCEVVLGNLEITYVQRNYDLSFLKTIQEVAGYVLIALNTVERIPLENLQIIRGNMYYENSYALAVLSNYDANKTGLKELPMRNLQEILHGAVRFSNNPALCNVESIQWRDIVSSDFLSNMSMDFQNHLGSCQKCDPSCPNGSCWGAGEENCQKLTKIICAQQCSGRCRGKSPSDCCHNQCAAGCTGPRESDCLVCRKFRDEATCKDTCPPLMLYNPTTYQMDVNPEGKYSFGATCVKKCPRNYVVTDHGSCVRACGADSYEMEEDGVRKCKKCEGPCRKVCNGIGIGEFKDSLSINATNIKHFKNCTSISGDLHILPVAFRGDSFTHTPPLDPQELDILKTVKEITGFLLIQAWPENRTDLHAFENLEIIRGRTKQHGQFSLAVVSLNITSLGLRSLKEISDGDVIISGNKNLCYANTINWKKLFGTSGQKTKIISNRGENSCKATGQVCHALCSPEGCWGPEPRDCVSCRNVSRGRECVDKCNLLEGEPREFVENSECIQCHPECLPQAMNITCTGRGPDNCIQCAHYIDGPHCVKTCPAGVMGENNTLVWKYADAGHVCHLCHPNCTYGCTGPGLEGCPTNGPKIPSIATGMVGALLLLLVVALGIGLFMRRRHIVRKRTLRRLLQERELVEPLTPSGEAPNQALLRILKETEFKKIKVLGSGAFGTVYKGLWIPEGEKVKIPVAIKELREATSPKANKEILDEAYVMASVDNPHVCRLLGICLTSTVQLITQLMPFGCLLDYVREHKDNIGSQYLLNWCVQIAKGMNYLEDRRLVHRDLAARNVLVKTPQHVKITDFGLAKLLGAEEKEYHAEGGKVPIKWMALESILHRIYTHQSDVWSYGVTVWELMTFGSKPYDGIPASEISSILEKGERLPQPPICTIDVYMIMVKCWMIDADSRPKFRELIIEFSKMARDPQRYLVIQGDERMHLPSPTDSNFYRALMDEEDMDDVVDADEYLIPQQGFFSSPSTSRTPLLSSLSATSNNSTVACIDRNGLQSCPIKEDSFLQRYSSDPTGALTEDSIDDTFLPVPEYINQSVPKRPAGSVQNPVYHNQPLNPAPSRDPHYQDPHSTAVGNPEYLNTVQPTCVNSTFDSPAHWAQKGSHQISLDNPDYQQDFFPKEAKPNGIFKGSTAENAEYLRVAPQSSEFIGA
In series [4] the target is Epidermal growth factor receptor (Homo sapiens, UniProt P00533, L858R/T790M). As to the kind of experiment: Inhibition of recombinant human GST-tagged EGFR T790M/L858R double mutant expressed in baculovirus expression system using poly (Glu, Tyr) 4:1 as substrate after 1 hr by ELISA.
Sequence of Epidermal growth factor receptor (Homo sapiens, UniProt P00533, L858R/T790M) (P00533 25-1210 T790M/L858R limits assumed): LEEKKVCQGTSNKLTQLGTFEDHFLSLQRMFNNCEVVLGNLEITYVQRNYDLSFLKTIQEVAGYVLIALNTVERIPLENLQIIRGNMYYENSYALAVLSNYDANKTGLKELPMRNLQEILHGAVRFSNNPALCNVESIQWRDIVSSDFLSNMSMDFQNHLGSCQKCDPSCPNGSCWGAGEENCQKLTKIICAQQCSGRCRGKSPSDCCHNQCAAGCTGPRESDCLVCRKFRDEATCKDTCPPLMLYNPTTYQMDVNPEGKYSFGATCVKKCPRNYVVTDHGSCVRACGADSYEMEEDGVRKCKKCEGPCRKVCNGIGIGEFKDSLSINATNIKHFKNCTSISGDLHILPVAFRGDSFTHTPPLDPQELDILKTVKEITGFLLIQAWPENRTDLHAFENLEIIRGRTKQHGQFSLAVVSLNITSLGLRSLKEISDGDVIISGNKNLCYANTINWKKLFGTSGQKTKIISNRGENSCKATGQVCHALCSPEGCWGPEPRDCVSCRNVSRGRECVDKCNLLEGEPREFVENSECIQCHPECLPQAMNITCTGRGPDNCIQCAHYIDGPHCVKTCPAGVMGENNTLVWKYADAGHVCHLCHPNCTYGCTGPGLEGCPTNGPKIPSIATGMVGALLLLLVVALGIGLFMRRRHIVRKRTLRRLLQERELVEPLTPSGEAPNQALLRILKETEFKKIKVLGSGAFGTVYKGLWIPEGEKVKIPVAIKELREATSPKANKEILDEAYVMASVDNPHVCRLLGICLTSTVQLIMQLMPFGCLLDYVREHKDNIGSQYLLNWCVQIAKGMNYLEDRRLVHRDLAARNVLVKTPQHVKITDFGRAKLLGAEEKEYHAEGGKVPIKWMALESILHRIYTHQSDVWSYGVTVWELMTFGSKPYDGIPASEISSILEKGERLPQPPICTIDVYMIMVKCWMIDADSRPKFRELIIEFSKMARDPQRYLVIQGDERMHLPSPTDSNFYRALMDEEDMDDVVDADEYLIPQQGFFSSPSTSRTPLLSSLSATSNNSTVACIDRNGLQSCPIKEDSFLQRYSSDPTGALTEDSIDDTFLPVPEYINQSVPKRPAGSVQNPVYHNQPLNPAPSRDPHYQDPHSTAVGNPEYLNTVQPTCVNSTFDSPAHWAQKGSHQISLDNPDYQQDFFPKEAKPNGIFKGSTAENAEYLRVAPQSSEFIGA
Series [5] deals with NCI-H1975. As to the kind of experiment: Antiproliferative activity against EGFR T790M/L858R double mutant expressing human NCI-H1975 cells after 72 hrs by SRB assay. The class given is functional, cell-based. The conditions noted are these: NCI-H1975, 72 h. Put shortly: as §1
In series [6] the test system is Mus musculus. As to the kind of experiment: In vivo inhibition of EGFR T790M/L858R double mutant phosphorylation in tumor of BALB/c athymic nude mouse xenografted with human NCI-H1975 cells assessed as decrease in Akt phosphorylation at 10 mg/kg, po bid for 21 days. Format: functional, organism-based. Put shortly: (§2)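 Western blot of NCI-H1975 xenograft tumors from mice given 10 mg/kg orally twice daily. Phospho-EGFR and phospho-Akt were quantified against the vehicle control group. Significance was set at p < 0.05.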
For orientation: In xenograft studies the graft and the host belong to different species.

The subject of series [7] is Mus musculus. As to the kind of experiment: Toxicity in BALB/c athymic nude mouse xenografted with wild type EGFR expressing human A431 cells assessed as body weight loss at 10 to 20 mg/kg, po bid for 21 days. The conditions noted are these: in vivo, 504 h.
Series [8] concerns NCI-H1975. As to the kind of experiment: Antitumor activity against EGFR T790M/L858R double mutant expressing human NCI-H1975 cells xenografted in po dosed BALB/c athymic nude mouse assessed as tumor growth inhibition administered as bid for 21 days. The class given is functional, organism-based.
For series [9], the target named is T1, Epidermal growth factor receptor. As to the kind of experiment: Inhibition of EGF-induced wild type EGFR phosphorylation in human A431 cells at 0.1 to 1000 nM preincubated for 2 hrs followed by EGF induction and measured after 10 mins by Western blot analysis. Format: cell-based. The conditions noted are these: 1 µM. An outline of the steps: (§3)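 Cells were treated with or without compound for 2 h, then stimulated with 50 ng/ml EGF for 10 min. They were lysed in SDS lysis buffer for Western blot. Blots were probed for p-EGFR, EGFR, p-ERK, ERK, p-AKT and AKT, with tubulin as reference.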

The species entered for series [10] is Homo sapiens. As to the kind of experiment: Selectivity ratio of IC50 for recombinant human GST-tagged wild type EGFR to IC50 for recombinant human GST-tagged EGFR T790M/L858R double mutant.
The test system of series [11] is Mus musculus. As to the kind of experiment: In vivo inhibition of wild type EGFR phosphorylation in tumor of BALB/c athymic nude mouse xenografted with human A431 cells assessed as decrease in Akt phosphorylation at 10 mg/kg, po bid for 21 days. The conditions noted are these: 504 h.
Series [12] relates to Epidermal growth factor receptor (Homo sapiens), P00533 [L858R,T790M]. As to the kind of experiment: Inhibition of EGF-induced EGFR T790M/L858R double mutant phosphorylation in human NCI-H1975 cells preincubated for 2 hrs followed by EGF induction and measured after 10 mins by Western blot analysis. Format: cell-based. Put shortly:
as §3

For series [13] the test system is unchanged. As to the kind of experiment: Inhibition of EGF-induced EGFR T790M/L858R double mutant in human NCI-H1975 cells assessed as decrease in ERK phosphorylation preincubated for 2 hrs followed by EGF induction and measured after 10 mins by Western blot analysis. Format: cell-based. An outline of the steps: as §3
The test system of series [14] is Mus musculus. As to the kind of experiment: Toxicity in BALB/c athymic nude mouse xenografted with EGFR T790M/L858R double mutant expressing human NCI-H1975 cells assessed as body weight loss at 10 to 20 mg/kg, po bid for 21 days. Format: organism-based. As to conditions: in vivo, 504 h.
For series [15], the system named is Epidermal growth factor receptor (Homo sapiens), P00533 [L858R,T790M]. As to the kind of experiment: Inhibition of EGF-induced EGFR T790M/L858R double mutant in human NCI-H1975 cells assessed as decrease in AKT phosphorylation preincubated for 2 hrs followed by EGF induction and measured after 10 mins by Western blot analysis. The class given is cell-based. Put shortly:
as §3

The test system of series [16] is Mus musculus. As to the kind of experiment: In vivo inhibition of wild type EGFR phosphorylation in tumor of BALB/c athymic nude mouse xenografted with human A431 cells at 10 mg/kg, po bid for 21 days. The conditions noted are these: 504 h.
Series [17] has as its system Mus musculus. As to the kind of experiment: In vivo inhibition of EGFR T790M/L858R double mutant phosphorylation in tumor of BALB/c athymic nude mouse xenografted with human NCI-H1975 cells at 10 mg/kg, po bid for 21 days. The class given is functional, organism-based. An outline of the steps:
as §2

Series [18] deals with A431 (Homo sapiens). As to the kind of experiment: Antitumor activity against wild type EGFR expressing human A431 cells xenografted in BALB/c athymic nude mouse assessed as tumor growth inhibition at 20 mg/kg, po bid for 21 days relative to vehicle-treated control. As to conditions: in vivo, 504 h.
Series [19] deals with NCI-H1975. As to the kind of experiment: Antitumor activity against EGFR T790M/L858R double mutant expressing human NCI-H1975 cells xenografted in BALB/c athymic nude mouse assessed as tumor growth inhibition at 10 mg/kg, po bid for 21 days. Format: functional, organism-based. Put shortly:
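5×10^6 NCI-H1975 cells injected subcutaneously into the right flank of athymic mice. At tumour volume 100-300 mm³, mice were randomised (n = 6 per group) to vehicle or drug. Drug given orally twice daily. Tumour size and body weight were measured on set days, with volume = length×width²/2. Results are group means with SEM.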

Sequence of Epidermal growth factor receptor (Homo sapiens), P00533 [L858R,T790M] (P00533 whole entry T790M/L858R, looked up): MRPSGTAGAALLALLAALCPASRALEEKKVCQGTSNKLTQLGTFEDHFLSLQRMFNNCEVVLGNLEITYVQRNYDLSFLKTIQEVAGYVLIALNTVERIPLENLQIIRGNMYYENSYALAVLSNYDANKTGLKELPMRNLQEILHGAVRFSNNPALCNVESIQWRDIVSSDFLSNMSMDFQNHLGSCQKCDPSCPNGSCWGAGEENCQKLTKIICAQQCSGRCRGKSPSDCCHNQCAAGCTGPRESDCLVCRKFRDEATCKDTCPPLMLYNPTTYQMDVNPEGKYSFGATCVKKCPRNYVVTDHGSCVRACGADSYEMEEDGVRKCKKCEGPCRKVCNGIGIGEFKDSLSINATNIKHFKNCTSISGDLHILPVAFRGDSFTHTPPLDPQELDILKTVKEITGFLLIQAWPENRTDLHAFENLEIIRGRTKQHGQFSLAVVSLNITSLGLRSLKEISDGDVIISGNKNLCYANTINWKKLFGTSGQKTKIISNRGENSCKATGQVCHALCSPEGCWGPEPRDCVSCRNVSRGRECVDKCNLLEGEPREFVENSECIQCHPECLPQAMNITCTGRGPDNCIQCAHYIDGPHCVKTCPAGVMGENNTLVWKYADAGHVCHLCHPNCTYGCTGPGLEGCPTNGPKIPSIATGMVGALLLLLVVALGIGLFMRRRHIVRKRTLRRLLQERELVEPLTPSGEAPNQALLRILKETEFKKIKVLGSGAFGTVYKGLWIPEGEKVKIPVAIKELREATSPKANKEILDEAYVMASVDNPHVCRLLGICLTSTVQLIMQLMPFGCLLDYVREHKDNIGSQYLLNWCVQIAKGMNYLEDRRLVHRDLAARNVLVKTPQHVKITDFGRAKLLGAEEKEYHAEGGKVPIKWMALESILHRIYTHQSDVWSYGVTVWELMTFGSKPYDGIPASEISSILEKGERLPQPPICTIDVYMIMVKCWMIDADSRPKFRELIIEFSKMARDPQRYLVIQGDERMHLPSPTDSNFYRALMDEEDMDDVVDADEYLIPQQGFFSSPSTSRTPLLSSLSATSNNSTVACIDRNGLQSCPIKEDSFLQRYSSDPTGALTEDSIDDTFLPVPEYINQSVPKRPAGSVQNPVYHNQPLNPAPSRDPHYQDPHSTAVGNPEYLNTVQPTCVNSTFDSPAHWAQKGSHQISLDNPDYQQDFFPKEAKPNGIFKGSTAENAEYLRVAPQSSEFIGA

Consider `C=CC(=O)Nc1cc(Nc2nccc(Nc3ccccc3-n3nccn3)n2)c(OC)cc1N1CCC(N(C)C)CC1`, for which, in [1], the Ratio IC50 came to 39. Also, the concentration for half-maximal inhibition (IC50) in series [2] is 2760 nM; in series [3], more than 1000 nM; in series [4] it was 202 nM; in [5], 70 nM.

For the molecule `C=CC(=O)Nc1cc(Nc2nccc(Nc3ccccc3-c3ccn(C)n3)n2)c(OC)cc1N(C)CCN(C)C`, the inhibition entry in series [6] and in series [17] was “Active” in each case. Besides, the Activity result in [7] and in series [14] was “Non-Toxic” in each case. Also, the values for the TGI result in series [8] and in series [18] were “Dose-dependent effect” and less than 20%, respectively. For the same molecule, the “inhibition (INH)” value in series [9], in series [11] and in series [16] was “Not Active” throughout. Moreover, the Ratio IC50 came out at 124 in [1] and 85 in series [10]. Also, the IC50 is 7370 nM in series [2], 350 nM in [3], 4.1 nM in [4] and 59 nM in series [5]. For the same molecule, the inhibition entry in [12], in [13] and in series [15] was “Dose-dependent effect” in each case.

On to `C=CC(=O)Nc1cc(Nc2nccc(Nc3ccccc3-c3ccn(C)n3)n2)c(OC)cc1OCCN(C)C`, for which the Ratio IC50 in series [1] was determined as 18; in series [10], 19. The IC50 came to 1580 nM in series [2], 317 nM in series [3], 16.4 nM in series [4] and 85 nM in series [5].

As for `C=CC(=O)Nc1cc(Nc2nccc(Nc3ccccc3-n3cccn3)n2)c(OC)cc1N(C)CCN(C)C`, the figures for the Ratio IC50 in series [1] and in series [10] were 148 and 158, respectively. For the same molecule, the IC50 is 10100 nM in series [2], 648 nM in series [3], 4.1 nM in series [4] and 68 nM in series [5].

As to `C=CC(=O)Nc1cc(Nc2nccc(Nc3ccccc3-n3nccn3)n2)c(OC)cc1N(C)CCN(C)C`, the Ratio IC50 in series [10] turned out to be 8. For the same molecule, the IC50 in [3] is 281 nM; in [4] it was 33.1 nM.

For the molecule `C=CC(=O)Nc1cc(Nc2nccc(Nc3ccccc3-n3nccn3)n2)c(OC)cc1N1CCN(C)CC1`, the concentration for half-maximal inhibition (IC50) in [3] is more than 1000 nM; in series [4], 175 nM.

Turning to `C=CC(=O)Nc1cc(Nc2nccc(Nc3ccccc3-n3nccn3)n2)c(OC)cc1N1CCOCC1`, the IC50 was more than 1000 nM in [3] and 838 nM in series [4].

As for `C=CC(=O)Nc1cc(Nc2nccc(Nc3ccccc3-n3cccn3)n2)c(OC)cc1N1CCOCC1`, the concentration for half-maximal inhibition (IC50) in [3] and in [4] was more than 1000 nM in each case.

Turning to `C=CC(=O)Nc1cc(Nc2nccc(Nc3ccccc3-c3ccn(C)n3)n2)c(OC)cc1N1CCOCC1`, the IC50 in [3] and in series [4] was more than 1000 nM in each case.

In the case of `C=CC(=O)Nc1cc(Nc2nccc(-c3cn(C)c4ccccc34)n2)c(OC)cc1N(C)CCN(C)C` [OSIMERTINIB], the half-inhibitory concentration (IC50) in series [2] is […]; in series [5], […]. Also, the TGI entry in [19] was “Active”.

Turning to `C=CC(=O)Nc1cc(Nc2nccc(Nc3ccccc3-c3ncn(C)n3)n2)c(OC)cc1N(C)CCN(C)C`, the Ratio IC50 in [1] is 20; in series [10], 86. Also, the IC50 in series [2] was 1500 nM; in series [3], 660 nM; in series [4] it was 7.7 nM; in series [5], 74 nM.

Take `C=CC(=O)Nc1cc(Nc2nccc(Nc3ccccc3-c3ccn(C)n3)n2)c(OC)cc1N1CCC(N(C)C)CC1`: the IC50 in series [3] is more than 1000 nM; in [4], 38.5 nM.

With `C=CC(=O)Nc1cc(Nc2nccc(Nc3ccccc3-n3cccn3)n2)c(OC)cc1N1CCN(C)CC1`, the IC50 in series [3] is more than 1000 nM; in [4], 143 nM.

As for `C=CC(=O)Nc1cc(Nc2nccc(Nc3ccccc3-c3ccn(C)n3)n2)c(OC)cc1N1CCN(C)CC1`, the 50% inhibitory concentration (IC50) in series [3] and in series [4] was more than 1000 nM each time.

The values above are taken from ChEMBL document CHEMBL4152247, “Discovery of novel 2,4-diarylaminopyrimidine derivatives as potent and selective epidermal growth factor receptor (EGFR) inhibitors against L858R/T790M resistance mutation” (Eur J Med Chem, 2018).
